This is an account of results in ChEMBL document CHEMBL1153034, “Antileishmaniasis activity of flavonoids from Consolida oliveriana” (J Nat Prod, 2009).

Usually IC50 stands for the concentration needed to halve the response being measured.

One series has as its system J774.2. The series is described as follows: Cytotoxicity against BALB/c mouse J774.2 cells after 72 hrs by trypan blue assay. The format is cell-based. The procedure, abridged: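 J774.2 macrophages in MEM with 10% inactivated FBS, pH 7.2, seeded at 10⁵ cells/mL, 2 days at 37 °C in 5% CO₂. Fresh medium with compound at 100, 50, 25, 10 and 1 µM, 72 h. Dead cells counted by trypan blue (0.1% in phosphate buffer); viability relative to control. IC50 by linear regression of K_c values.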

Series [1] relates to Leishmania peruviana. As to the kind of experiment: Antileishmanial activity against extracellular Leishmania peruviana promastigotes after 72 hrs. The format is functional, organism-based. The method, boiled down:
(§1)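 Promastigotes grown in MTL medium plus 10% inactivated FBS, air atmosphere, 28 °C. Compounds at 100, 50, 25, 10 and 1 µM, DMSO 0.1%. Parasites counted in a Neubauer hemocytometer at 24, 48 and 72 h. Average of three separate determinations.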

For series [2], the system named is Leishmania braziliensis. The series is described as follows: Antileishmanial activity against extracellular Leishmania braziliensis promastigotes after 72 hrs. Format: functional, organism-based. The procedure, abridged: as §1
Series [3] deals with Leishmania peruviana. As to the kind of experiment: Inhibition of acetate catabolite excretion in Leishmania peruviana promastigotes at IC25 after 96 hrs by NMR spectroscopy. The format is functional. The method, boiled down:
(§2)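 Promastigotes of L. (V.) peruviana or L. (V.) braziliensis in MTL medium (initial 5 × 10⁵ cells/mL) received drug at IC25; controls were untreated. After 96 h at 28 °C, cells were spun down at 1500 rpm for 10 min. Excreted end metabolites in the cell-free medium were identified by ¹H NMR and compared with fresh medium and untreated cultures.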

Series [4] deals with Leishmania peruviana. As to the kind of experiment: Antileishmanial activity against Leishmania peruviana infected in BALB/c mouse J774.2 cells assessed as decrease in parasite infection rate measured on day 10 relative to control. The format is functional. The arrangement: scale not given: the % may be the effect or the level left.
Series [5] concerns Leishmania peruviana. As to the kind of experiment: Effect on glycerol catabolite excretion in Leishmania peruviana promastigotes at IC25 after 96 hrs by NMR spectroscopy. The format is functional, organism-based. The method, boiled down:
as §2

For series [6], the system named is Leishmania peruviana. As to the kind of experiment: Inhibition of succinate catabolite excretion in Leishmania peruviana promastigotes at IC25 after 96 hrs by NMR spectroscopy. Format: functional. The procedure, abridged: as §2
A short description of series [7]: Ratio of compound IC50 to glucatim IC50 for BALB/c mouse J774.2 cells. Format: ADME, cell-based. The settings on record: read-out: Ratio IC50.
For series [8], the system named is Leishmania peruviana. The series is described as follows: Antileishmanial activity against Leishmania peruviana in BALB/c mouse J774.2 cells assessed as reduction of morphological conversion to parasite amastigote number per cell measured on day 10 by Giemsa staining relative to control. The arrangement: scale not given: the % may be the effect or the level left. The format is functional.

Series [9] concerns Leishmania peruviana. As to the kind of experiment: Antileishmanial activity against Leishmania peruviana assessed as abundance of morphologically altered glycosomes at IC25 after 96 hrs by transmission electron microscopy. The format is functional, organism-based.
In series [10] the test system is Leishmania braziliensis. As to the kind of experiment: Antileishmanial activity against intracellular Leishmania braziliensis amastigotes after 72 hrs by Giemsa staining. The format is functional, organism-based.
Series [11] has as its system Leishmania peruviana. As to the kind of experiment: Antileishmanial activity against intracellular Leishmania peruviana amastigotes after 10 days by Giemsa staining.
In series [12] the test system is Leishmania peruviana. As to the kind of experiment: Antileishmanial activity against Leishmania peruviana assessed as disruption of parasite cytoplasm at IC25 after 96 hrs by transmission electron microscopy. Format: functional, organism-based. The procedure, abridged: (§3)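 L. (V.) peruviana MHOM/PE/1984/LC26 or L. (V.) braziliensis MHOM/BR/1975/M2904 promastigotes at 5 × 10⁶ cells/mL in MTL medium plus 10% inactivated FBS, in air at 28 °C, with drug at IC25 for 96 h. Pellets were PBS-washed, fixed 2 h at 4 °C in 2% (v/v) p-formaldehyde-glutaraldehyde in 0.05 M cacodylate (pH 7.4), and examined by TEM against untreated parasites.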

Series [13] has as its system Leishmania peruviana. The series is described as follows: Increase in L-alanine catabolite excretion in Leishmania peruviana promastigotes at IC25 after 96 hrs by NMR spectroscopy. Format: functional, organism-based. The method, boiled down:
as §2

The subject of series [14] is Leishmania peruviana. The series is described as follows: Effect on pyruvate catabolite excretion in Leishmania peruviana promastigotes at IC25 after 96 hrs by NMR spectroscopy. The format is functional, organism-based. The method, boiled down:
as §2

The nature of series [15]: Ratio of compound IC50 to pentostam IC50 for BALB/c mouse J774.2 cells. Format: ADME, cell-based. The settings on record: read-out: Ratio IC50.
In series [16] the test system is Leishmania peruviana. As to the kind of experiment: Antileishmanial activity against Leishmania peruviana assessed as induction of death of parasite with distortion of parasite body at IC25 after 96 hrs by transmission electron microscopy. The format is functional, organism-based. The method, boiled down: as §3
The mark [17] stands for this setting: Mus musculus, BALB/c, J774.2, 72 h.

Calls of active or inactive are those of the source. The rule behind the calls is not given here.

As for `O=c1c(O)c(-c2ccc(O)cc2)oc2cc(O)cc(O)c12` [KAEMPFEROL], the IC50 turned out to be 53.7 µM with J774.2 (setting [17]); 71.3 µM in the series with Leishmania peruviana [1] (Leishmania peruviana, 72 h); 53.6 µM in the series with Leishmania braziliensis [2] (Leishmania braziliensis, 72 h).

MEGLUMINE ANTIMONATE: the half-maximal inhibitory concentration (IC50) was found to be 15.2 µM in the series with J774.2 (j774.2), 15.3 µM with Leishmania peruviana [1] and 25.6 µM with Leishmania braziliensis [2].

Take `O=c1c(O)c(-c2ccc(O)c(O)c2)oc2cc(O)cc(O)c12` [QUERCETIN]: the half-inhibitory concentration (IC50) turned out to be 125 µM in the series on J774.2 (setting [17]); 60 µM in the series on Leishmania peruviana [1] (Leishmania peruviana, 72 h); 30.5 µM with Leishmania braziliensis [2] (Leishmania braziliensis, 72 h).

As to `CC(=O)Oc1cc(OC(C)=O)c2c(=O)c(OC(C)=O)c(-c3ccc(OC(C)=O)c(OC(C)=O)c3)oc2c1`, the 50% inhibitory concentration (IC50) with J774.2 (setting [17]) was 109 µM; with Leishmania peruviana [1] (Leishmania peruviana, 72 h), 11.2 µM; with Leishmania braziliensis [2] (Leishmania braziliensis, 72 h), 46.8 µM. The “inhibition (INH)” value in the series on Leishmania peruviana [3] and in the series with Leishmania peruviana [6] was 30% throughout. Also, the Activity was 40% in the series with Leishmania peruviana [4] and 72% in the series on Leishmania peruviana [8]. The outcome in the series on Leishmania peruviana [5], in the series with Leishmania peruviana [9], in the series with Leishmania braziliensis [10], with Leishmania peruviana [11], with Leishmania peruviana [12] and in the series on Leishmania peruviana [13] was Active. The result in the series with Leishmania peruviana [14] and with Leishmania peruviana [16] was Active. The selectivity ratio in series [7] and in series [15] was 10 in each case.

On to `O=c1c(O[C@@H]2O[C@H](CO)[C@H](O)[C@H](O)[C@H]2O)c(-c2ccc(O)cc2)oc2cc(O)cc(O)c12` [TRIFOLIN], for which the concentration for half-maximal inhibition (IC50) in the series with J774.2 (setting [17]) was 161 µM; with Leishmania peruviana [1] (Leishmania peruviana, 72 h) it was 53.3 µM; in the series with Leishmania braziliensis [2] (Leishmania braziliensis, 72 h) it was 52.5 µM.

Turning to `CC(=O)OC[C@H]1O[C@@H](Oc2c(-c3ccc(O)c(O)c3)oc3cc(O)cc(O)c3c2=O)[C@H](O)[C@@H](O)[C@H]1O`, the IC50 is 61.3 µM in the series with J774.2 (setting [17]); 87 µM in the series with Leishmania peruviana [1] (Leishmania peruviana, 72 h); 51.6 µM in the series on Leishmania braziliensis [2] (Leishmania braziliensis, 72 h).
